Results published in ChEMBL document CHEMBL1124947, “Cationic antiprotozoal drugs. Trypanocidal activity of 2-(4'-formylphenyl)imidazo[1,2-a]pyridinium guanylhydrazones and related derivatives of quaternary heteroaromatic compounds” (J Med Chem, 1990).
One block for each compound: values may come before it.

Assays:
Format in all cases: functional
Mus musculus [1] = experiment: Trypanocidal Activity at I.C.E. value 0.24 when administered subcutaneously.
Procedure, shortened: (§1)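 Blood-stage T. rhodesiense infection came from a standard inoculum lethal to all untreated mice. Drug was given by subcutaneous injection to groups of five mice. Survival beyond 30 days counted as cure. […] Sub-curative doses scored 0, and data were normalized at each dose.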

Mus musculus [2] = experiment: Trypanocidal Activity at I.C.E. value 0.52 when administered subcutaneously.; procedure, shortened: as §1
Mus musculus [3] = experiment: Trypanocidal Activity at I.C.E. value 0.47 when administered subcutaneously.; procedure, shortened: as §1
Mus musculus [4] = experiment: Trypanocidal Activity at I.C.E. value 0.32 when administered subcutaneously.; procedure, shortened: as §1
Mus musculus [5] = experiment: Trypanocidal Activity at I.C.E. value 0.36 when administered subcutaneously.
Mus musculus [6] = experiment: Trypanocidal Activity at I.C.E. value 0.17 when administered subcutaneously.
[7] = test system: Trypanosoma brucei rhodesiense; experiment: In Vitro measurement of inhibition of leucine uptake in cell culture of Trypanosoma rhodesiense; conditions: read-out: ID50 (the source's name)
Procedure, shortened: (§2)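 Trypanosomes harvested from infected rats, cultured 3 h with several concentrations of drug, usually 0.1–100 µg/mL. Radiolabeled L-leucine uptake measured. ID50 is the concentration in µg/mL giving 50% inhibition of incorporation.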

[8] = test system: Trypanosoma brucei rhodesiense; experiment: In Vitro measurement of inhibition of thymidine uptake in cell culture of Trypanosoma rhodesiense; conditions: read-out: ID50 (the source's name)
Procedure, shortened: (§3)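 Parasites harvested from infected rats and incubated 3 h across a drug concentration series, usually 0.1–100 µg/mL. Incorporation of radiolabeled thymidine measured. ID50 is the concentration (µg/mL) producing 50% inhibition.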

Mus musculus [9] = experiment: Trypanocidal Activity at I.C.E. value 0.45 when administered subcutaneously.; procedure, shortened: as §1
Mus musculus [10] = experiment: Trypanocidal Activity at I.C.E. value 0.29 when administered subcutaneously.; procedure, shortened: as §1
Mus musculus [11] = experiment: Trypanocidal Activity at I.C.E. value 0.57 when administered subcutaneously.
Procedure, shortened: (§4)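 Mice, in groups of five per dose, were given a standard inoculum of blood-stage T. rhodesiense that is lethal to all untreated controls, then dosed subcutaneously. Usually 11 dose levels were used (2^n × 0.42 mg/kg).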

Mus musculus [12] = experiment: Trypanocidal Activity at I.C.E. value 0.57 when administered perorally.
Mus musculus [13] = experiment: Trypanocidal Activity at I.C.E. value 0.44 when administered subcutaneously.; procedure, shortened: as §1
Mus musculus [14] = experiment: Trypanocidal Activity at I.C.E. value 0.16 when administered subcutaneously.
Mus musculus [15] = experiment: Trypanocidal Activity at I.C.E. value 0.65 when administered subcutaneously.; procedure, shortened: as §4
Mus musculus [16] = experiment: Trypanocidal Activity at I.C.E. value 0.38 when administered subcutaneously.; procedure, shortened: as §1
Mus musculus [17] = experiment: Trypanocidal Activity at I.C.E. value 0.34 when administered subcutaneously.; procedure, shortened: as §1
[18] = test system: Trypanosoma brucei rhodesiense; experiment: In Vitro measurement of inhibition of thymidine uptake in cell culture of Trypanosoma rhodesiense.; conditions: read-out: ID50 (the source's name); procedure, shortened: as §3
[19] = test system: Trypanosoma brucei rhodesiense; experiment: In Vitro measurement of inhibition of Leucine uptake in cell culture of Trypanosoma rhodesiense.; conditions: read-out: ID50 (the source's name); procedure, shortened: as §2
Mus musculus [20] = experiment: Trypanocidal Activity at I.C.E. value 0.39 when administered subcutaneously.; procedure, shortened: as §1

SMILES: Br.Cc1ccn2cc(-c3ccc(/C=N/NC(=N)N4CCN(C)CC4)cc3)[n+](C)c2c1.[Br-]
CD50 (Mus musculus [1]): 3.3 mg/kg

SMILES: Br.CCNC(=N)N/N=C/c1ccc(OCc2cn3c(C)cccc3[n+]2C)cc1.[Br-]
CD50 (Mus musculus [2]): 0.4 mg/kg

SMILES: Br.CCCC/N=C(/NCCCC)N/N=C/c1ccc(-c2cn3ccc(C)cc3[n+]2C)cc1.[Br-]
CD50 (Mus musculus [1]): 53 mg/kg

SMILES: Br.Cc1c(-c2ccc(/C=N/NC(=N)N3CCCC3)cc2)[n+](C)c2ccccn12.[Br-]
CD50 (Mus musculus [3]): 0.2 mg/kg

SMILES: Br.C/N=C(/NC)N/N=C/c1ccc(OCc2cn3c(C)cccc3[n+]2C)cc1.[Br-]
CD50 (Mus musculus [4]): 3.3 mg/kg

SMILES: Br.C=CC[n+]1c(-c2ccc(/C=N/NC(=N)N)cc2)cn2ccccc21.[Br-]
CD50 (Mus musculus [5]): 0.4 mg/kg

SMILES: CC(=O)Nc1ccc(-c2cn3ccc4ccccc4c3[n+]2C)cc1.[Br-]
CD50 (Mus musculus [6]): 212 mg/kg
IC50 [7]: 5.2 µg/mL
IC50 [8]: 3.2 µg/mL

SMILES: Br.Cc1c(-c2ccc(/C=N/NC(=N)N)cc2)[n+](C)c2ccccn12.[Br-]
CD50 (Mus musculus [9]): 0.2 mg/kg

SMILES: Br.C[n+]1c(-c2ccc(/C=N/NC(=N)N)cc2)c([N+](=O)[O-])n2ccccc21.[Br-]
IC50 [7]: 1.7 µg/mL
CD50 (Mus musculus [10]): 3.3 mg/kg
IC50 [8]: 2.7 µg/mL

SMILES: Br.COc1ccc2n(c1)cc(-c1ccc(/C=N/NC(=N)SC)cc1)[n+]2C.[Br-]
CD50 (Mus musculus [3]): 13 mg/kg

SMILES: C[n+]1c(-c2ccc(/C=N/NC(=O)c3ccc(N)cc3)cc2)cn2ccccc21.Cc1ccc(S(=O)(=O)[O-])cc1
CD50 (Mus musculus [11]): 0.8 mg/kg

SMILES: Cc1ccc(S(=O)(=O)N/N=C/c2ccc(-c3cn4ccccc4[n+]3C)cc2)cc1.[Br-]
CD50 (Mus musculus [6]): 53 mg/kg

SMILES: Br.Cn1c(COc2ccc(/C=N/NC3=NCCCN3)cc2)[n+](C)c2ccccc21.[Br-]
CD50 (Mus musculus [12]): 6.6 mg/kg
IC50 [7]: > 10 µg/mL
IC50 [8]: 4.4 µg/mL
CD50 (Mus musculus [2]): 1.6 mg/kg

SMILES: Cc1ccc(S(=O)(=O)[O-])cc1.Cc1cccc2n1cc(-c1ccc(COc3ccc(/C=N/NC(=O)c4ccc(N)cc4)cc3)cc1)[n+]2C
CD50 (Mus musculus [13]): 13 mg/kg

SMILES: Br.CCSc1ccc2n(c1)cc(-c1ccc(/C=N/NC(=N)SC)cc1)[n+]2C.[Br-]
CD50 (Mus musculus [14]): 106 mg/kg

SMILES: C[n+]1c(-c2ccc(/C=N/NC(=N)N)cc2)cn2ccsc21.Cc1ccc(S(=O)(=O)O)cc1.Cc1ccc(S(=O)(=O)[O-])cc1
CD50 (Mus musculus [15]): 0.4 mg/kg
IC50 [7]: 1.3 µg/mL
IC50 [8]: 1.4 µg/mL

SMILES: Br.C/N=C(/N/N=C/c1ccc(-c2cn3ccc(C)cc3[n+]2C)cc1)SC.[Br-]
CD50 (Mus musculus [16]): 26 mg/kg

SMILES: C[n+]1c(-c2ccc(/C=N/NC(=N)NO)cc2)cn2ccsc21.Cc1ccc(S(=O)(=O)O)cc1.Cc1ccc(S(=O)(=O)[O-])cc1
IC50 [7]: 1.7 µg/mL
IC50 [8]: 2 µg/mL
CD50 (Mus musculus [2]): 0.8 mg/kg

SMILES: Br.C[n+]1c(COc2ccc(/C=N/NC(=N)N)cc2)cn2ccccc21.[Br-]
IC50 [7]: 0.9 µg/mL
CD50 (Mus musculus [3]): 0.1 mg/kg
IC50 [8]: 0.8 µg/mL

SMILES: Cc1ccc(S(=O)(=O)O)cc1.Cc1ccc(S(=O)(=O)[O-])cc1.Cc1cccc2n1cc(/C=N/NC(=N)NO)[n+]2C
CD50 (Mus musculus [6]): 106 mg/kg

SMILES: Br.C/N=C(\NC)N/N=C/c1ccc(OCc2n(C)c3ccccc3[n+]2C)cc1.[Br-]
CD50 (Mus musculus [17]): 3.3 mg/kg

SMILES: Br.C[n+]1c(-c2ccc(/C=N/NC(=N)NCCN3CCOCC3)cc2)cn2ccccc21.[Br-]
CD50 (Mus musculus [16]): 0.8 mg/kg
IC50 [18]: 2.3 µg/mL
IC50 [19]: 11.7 µg/mL

SMILES: Cc1ccc2n(c1)cc(-c1ccc(/C=N/Nc3cc(N)[nH]n3)cc1)[n+]2C.[Br-]
IC50 [7]: > 10 µg/mL
CD50 (Mus musculus [10]): 26 mg/kg
IC50 [8]: > 10 µg/mL

SMILES: Cc1ccc2n(c1)cc(-c1ccc(/C=N/Nc3nc[nH]n3)cc1)[n+]2C.[Br-]
CD50 (Mus musculus [20]): 13 mg/kg
IC50 [8]: 3.8 µg/mL

SMILES: C[n+]1c(-c2ccc(/C=N/Nc3cc(N)[nH]n3)cc2)cn2ccccc21.[Br-]
CD50 (Mus musculus [10]): 13 mg/kg

SMILES: C[n+]1c(-c2ccc(C(=N)NO)cc2)cn2ccccc21.[Cl-]
CD50 (Mus musculus [10]): 53 mg/kg

SMILES: Br.CC(Cc1ccncc1)NC(=N)N/N=C/c1ccc(-c2cn3ccccc3[n+]2C)cc1.[Br-] (centres undefined)
CD50 (Mus musculus [16]): 0.8 mg/kg

SMILES: Cc1ccc2n(c1)cc(-c1ccc(C(=N)NO)cc1)[n+]2C.[Cl-]
CD50 (Mus musculus [14]): 106 mg/kg

IC50 [7]: > 10 µg/mL
IC50 [8]: 0.5 µg/mL
SMILES: C[n+]1c(COc2ccc(/C=N/Nc3nc[nH]n3)cc2)cn2ccccc21.[Br-]

SMILES: Br.CC(Cc1c[nH]cn1)NC(=N)N/N=C/c1ccc(-c2cn3ccccc3[n+]2C)cc1.[Br-] (centres undefined)
CD50 (Mus musculus [16]): 1.6 mg/kg
